Experimental data from the RNAGym collection of RNA variant scans (doi:10.1126/science.aae0568).
This sample holds only a part of the variants without activity.

B1: tRNA (parent)
chain: GUUCCGUUGGCGUAAUGGUAACGCGUCUCCCUCCUAAGGAGAAGACUGCGGGUUCGAGUCCCGUACGGAACG

Variants of: B1
Assay: yeast fitness relative to wild type (ratio to wild type); higher = fitter; tRNA-Arg(CCU), competitive growth, 37 C, YPD
How it was run: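 The tRNA-Arg(CCU) gene variants were made by chemical synthesis with a 3% per-site mutation rate at 69 sites and inserted at the native genomic locus of Saccharomyces cerevisiae. After pooling, the strains were competed in YPD at 37°C for 24 hours in six parallel replicates. Gene amplicons from the start population and each end population were read by 100-nucleotide paired-end sequencing, and Darwinian fitness relative to wild type was taken from genotype frequency changes. Genotypes needed ≥ 100 starting reads, and estimates < 0.5 were set to 0.5.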

Variant	yeast fitness
A45U G56C	0.714
A45U G67A	0.767
A45U G68A	0.926
A45U G68A A70C	0.641
A45U G68C	0.66
A45U G68U	0.836
A45U U47A C60G	≤ 0.5
A45U U53C	0.793
A45U U53C G67A A69C	0.635
A45U U53G G67A	≤ 0.5
A45U U54C U64A A69U	≤ 0.5
A45U U59C	0.897
A45U U59G	0.66
C46A A57C C60A	≤ 0.5
C46A A57G G68A	0.605
C46A A65C	0.973
C46A A65U	0.843
C46A C49A A70C	≤ 0.5
C46A C49A C61A	≤ 0.5
C46A C49G	0.746
C46A C49G C55U	0.563
C46A C49U	0.958
C46A C55A A65C	0.533
C46A C62U	1.02

Variant	yeast fitness
C46A C62U A69C	0.69
C46A G48A U64G	0.951
C46A G48C	0.924
C46A G48C U59G	0.534
C46A G52A	0.816
C46A G56A C61A	0.603
C46A G58A	0.837
C46A G63A G67A	0.552
C46A G63C	0.995
C46A G67A	0.88
C46A G68A A70C	1.11
C46A U47A	1.04
C46A U47G C49A G52A G58C U64G A65G	≤ 0.5
C46A U53A	0.738
C46A U59C	0.898
C46A U59G	1.06
C46A U64A A65C	0.978
C46A U64G	0.82
C46G A57C	0.61
C46G A57C G58A G67A	≤ 0.5
C46G A57U	0.907
C46G A65C	0.97
C46G A65G	0.897
C46G A65U	0.992

Variant	yeast fitness
C46G A69C	0.972
C46G A69U	1.03
C46G C49A G67A	0.606
C46G C49A G67C	≤ 0.5
C46G C49A G68C A69G	≤ 0.5
C46G C49A U54C G58C	≤ 0.5
C46G C49G C62A	0.61
C46G C49U A65U A69C	≤ 0.5
C46G C55G	0.722
C46G C55G A69G	≤ 0.5
C46G C60A	0.576
C46G C60A G67U	0.536
C46G C61G A65C	0.574
C46G C61G C62A	≤ 0.5
C46G C62G A69G	0.733
C46G C66G	0.986
C46G C66U	0.928
C46G G48C	1.02
C46G G48C A65U G68A	≤ 0.5
C46G G48C U64G	≤ 0.5
C46G G51A	0.766
C46G G51C	0.591
C46G G51C A70C	≤ 0.5
C46G G52A C66U	0.631

Variant	yeast fitness
C46G G56A A57C C61U	0.575
C46G G63C G67A A70G	≤ 0.5
C46G G67A	0.912
C46G G67C	0.86
C46G U53A A65C	≤ 0.5
C46G U54A C62U	≤ 0.5
C46G U59C	1.05
C46G U59C G68C	≤ 0.5
C46G U59G C61G	≤ 0.5
C46U A57C U64C	≤ 0.5
C46U A57U	1
C46U A65U	0.883
C46U A69C	0.976
C46U A69U	1.03
C46U A69U A70G	0.761
C46U A70C	0.976
C46U C49A A65U	0.554
C46U C49A C60A A70C	≤ 0.5
C46U C49G	0.997
C46U C49G G51C C66G	≤ 0.5
C46U C49G G68A	0.64
C46U C49U U53C	0.703
C46U C55A	0.587
C46U C60A A69U	0.57

Variant	yeast fitness
C46U C61A	0.83
C46U C61A G67A	0.568
C46U C61G A70C	≤ 0.5
C46U C61G C66U A69U	≤ 0.5
C46U C61U	0.956
C46U C61U G67A	0.535
C46U C62A	0.684
C46U C62U	1
C46U C66A	0.853
C46U C66G	0.949
C46U G48A C55U U59A	≤ 0.5
C46U G50A C61U	0.749
C46U G50A G56C C62A C66U	0.582
C46U G50C C55A G63A C66U	≤ 0.5
C46U G52A U59C	0.631
C46U G56C A69U	0.54
C46U G58C C60A	0.637
C46U G63A A69C	0.833
C46U G63C	0.753
C46U U53C	0.854
C46U U54C A69C	0.778
C46U U54C G56A	0.642
C46U U54C G58C G67A	≤ 0.5
C46U U54C G68A	≤ 0.5

Variant	yeast fitness
U47A	0.99
U47A A65C	0.82
U47A A65C C66G	≤ 0.5
U47A A65U	0.68
U47A A70G	0.921
U47A A70U	1.06
U47A C55A G68A	0.532
U47A C55G C66G	0.639
U47A C61A	0.769
U47A C61G	0.69
U47A C61U A70C	0.558
U47A C62A	0.683
U47A C62U	0.842
U47A C66U	0.872
U47A G51A C55U	0.642
U47A G52A	0.821
U47A G52C	0.581
U47A G63A	0.823
U47A G67A	0.765
U47A G67C	0.88
U47A U53A	0.557
U47A U54C	0.811
U47A U59A U64G	≤ 0.5
U47A U64A	0.677

Variant	yeast fitness
U47C	1
U47C A57G A65U C66A A69C	≤ 0.5
U47C A57G C62U	≤ 0.5
U47C A57U	0.623
U47C A65C	1.04
U47C A65G G68C	0.546
U47C A69C	1.07
U47C C49A A65G	≤ 0.5
U47C C49A G51A C55A C60A	≤ 0.5
U47C C49G	0.909
U47C C60U C62A	≤ 0.5
U47C C61G	0.671
U47C G48C A65C	0.619
U47C G50C	0.633
U47C G51A	0.906
U47C G58U G63A A65U	≤ 0.5
U47C G63A	0.949
U47C G67C	0.886
U47C G67U	0.86
U47C G68C	0.742
U47C G68U	1.1
U47C U54C	0.843
U47C U59G	0.936
U47C U64C	0.926

Variant	yeast fitness
U47G	0.633
U47G A57U C60A	0.555
U47G A65C	0.672
U47G A69C	0.69
U47G A69U	0.764
U47G C49A G63A G68A	≤ 0.5
U47G C60A	≤ 0.5
U47G C60U A65C	≤ 0.5
U47G C62G G68A	0.525
U47G C62U	0.633
U47G C62U A65C	≤ 0.5
U47G C62U A65U	0.64
U47G G50A C55A G56A	0.533
U47G G52A	≤ 0.5
U47G G52A C61A G67C	≤ 0.5
U47G U54C	0.504
U47G U59A	0.543
U47G U64C	0.622
G48A A57G C61U C62U	≤ 0.5
G48A A57U	0.649
G48A A65G	0.981
G48A A70C	0.956
G48A A70U	1.04
G48A C49A	0.969

Variant	yeast fitness
G48A C49U A65G	0.743
G48A C55U A57G G68C	≤ 0.5
G48A C55U G63A	0.706
G48A C60G	0.583
G48A C60U A70U	0.71
G48A C61G	0.559
G48A C61G A69C	0.603
G48A C62U	1.01
G48A C62U A70U	0.824
G48A C66A G68U A70C	≤ 0.5
G48A C66U	0.97
G48A G50A	0.973
G48A G50A U54A	0.597
G48A G51A	1.04
G48A G51A A69U	0.755
G48A G52C A57C C62A	≤ 0.5
G48A G52C U54C	0.542
G48A G56A A65G	0.718
G48A G56C	0.618
G48A G56C A65G	0.543
G48A G58A U59G G67A	≤ 0.5
G48A G58C C61A	0.601
G48A G63A	0.887
G48A G63A A70U	0.811

Variant	yeast fitness
G48A G67A	0.91
G48A G67C	1.02
G48A G68C	0.985
G48A G68U A69C	0.524
G48A U53C C60A C61U	≤ 0.5
G48A U54A	0.692
G48A U54C A69C	0.686
G48A U54C C66U	≤ 0.5
G48A U54G A70U	≤ 0.5
G48A U64G	1
G48C A57G G63A	≤ 0.5
G48C A65C	0.989
G48C A65C C66G	0.557
G48C A65G G67C	≤ 0.5
G48C A69U	0.95
G48C A70U	1
G48C C49U A70C	0.592
G48C C55A C61U	≤ 0.5
G48C C60A	0.644
G48C C61G A65U	≤ 0.5
G48C C62G A65U	≤ 0.5
G48C C62U	0.899
G48C C62U G68C	0.557
G48C C66A	0.633

Variant	yeast fitness
G48C G50A	0.651
G48C G50A G67A	≤ 0.5
G48C G51C A69U	≤ 0.5
G48C G52C	0.552
G48C G52C A57C G58A	≤ 0.5
G48C G56A	0.905
G48C G56A A70U	0.918
G48C G56A C61A	≤ 0.5
G48C G63C	0.705
G48C G67A	0.873
G48C G67C A70U	0.53
G48C G67U	0.811
G48C U53C	0.694
G48C U53G	0.635
G48C U59C	0.929
G48C U59G	0.722
G48U C61A	≤ 0.5
C49A A57C A65G	≤ 0.5
C49A A57C A69C	≤ 0.5
C49A A57C A69U	0.528
C49A A69C	0.709
C49A A69U	0.681
C49A A70G	0.675
C49A C55G	≤ 0.5

Variant	yeast fitness
C49A C60G	0.638
C49A C61G	0.541
C49A C61U	0.607
C49A C61U C62A G67C	≤ 0.5
C49A C62U	0.717
C49A C62U C66U	0.585
C49A G52A C61U	≤ 0.5
C49A G56C G58C	≤ 0.5
C49A G56C G68C	0.574
C49A G63A	0.582
C49A G67A G68U	≤ 0.5
C49A G67C	0.825
C49A U53C C62G	0.598
C49A U59A	0.681
C49A U64G A69C	0.592
C49G A57C G67U	0.576
C49G A69C	0.766
C49G A69U	0.955
C49G A70C	0.845
C49G A70G	0.832
C49G A70U	0.872
C49G C55A C60U C66A	≤ 0.5
C49G C55G C61G	0.558
C49G C60U	0.692

Variant	yeast fitness
C49G C62A	0.845
C49G G50A G68C A69G	≤ 0.5
C49G G50C A65U	0.544
C49G G52C	0.664
C49G G56A A69C	0.73
C49G G56C	0.641
C49G G56C A70C	≤ 0.5
C49G G56C G67C	≤ 0.5
C49G G58A	0.844
C49G G58A C66G	0.564
C49G G63C G68U	0.522
C49G G67A	0.908
C49G G67U	0.695
C49G G68C A70C	0.623
C49G U53A A70G	≤ 0.5
C49G U53A C66U	≤ 0.5
C49G U53C	0.723
C49G U53C C60A	≤ 0.5
C49G U59A G63A	0.564
C49G U59G	0.635
C49G U64C	0.972
C49G U64G A65G A70U	0.683
C49U A57U	0.632
C49U A57U U59C	0.536

Variant	yeast fitness
C49U A65C	0.935
C49U A65C A70G	0.768
C49U A65U	0.91
C49U A65U A69U	0.861
C49U A70G	1.07
C49U C55A	0.557
C49U C55A C60A	≤ 0.5
C49U C55U	0.649
C49U C55U A69C	0.665
C49U C55U C61A	≤ 0.5
C49U C60A A70G	0.546
C49U C60A C61A	0.574
C49U C61A	0.57
C49U C61A A65U	≤ 0.5
C49U C61G A69C	0.559
C49U C61U	0.814
C49U C61U A70G	0.831
C49U C62G	0.704
C49U G50A	0.93
C49U G51A A69U	0.573
C49U G51C A69C	≤ 0.5
C49U G52A	0.748
